Bioassay records from PubChem BioAssay.
D1 allo mod: D1 CRE-luciferase signal change, two-sided – cell-based, HEK293 D1, dopamine EC30, D1 allosteric modulator project, primary screen; AID 641, 2007; dopamine EC30 potentiation; actives deviate in either direction; actives 5.9% (n = 58,000); D(1A) dopamine receptor (Homo sapiens), P21728; B-score at 10 µM;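 active = luminescence count or its row- and column-corrected plate score outside the 99.7% band of the plate's sample wells, on either side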
Target sequence (P21728 whole entry, looked up): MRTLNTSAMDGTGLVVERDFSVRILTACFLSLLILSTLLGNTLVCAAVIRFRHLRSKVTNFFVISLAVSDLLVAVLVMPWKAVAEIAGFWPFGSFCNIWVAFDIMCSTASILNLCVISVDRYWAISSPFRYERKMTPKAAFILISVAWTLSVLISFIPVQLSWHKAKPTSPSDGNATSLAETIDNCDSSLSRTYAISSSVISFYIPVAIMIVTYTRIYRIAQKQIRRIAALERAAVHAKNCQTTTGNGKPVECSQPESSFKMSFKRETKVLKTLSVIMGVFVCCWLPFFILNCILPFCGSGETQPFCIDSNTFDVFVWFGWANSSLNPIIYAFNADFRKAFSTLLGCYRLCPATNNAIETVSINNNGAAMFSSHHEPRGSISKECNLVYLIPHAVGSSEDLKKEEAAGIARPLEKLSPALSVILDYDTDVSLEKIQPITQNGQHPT
PostGolgi yeast: phenotypic screen on post-Golgi transport, primary screen. actives 0.9% (n = 98,000). AID 739, 2007. inhibition, % at 10 µM. post-Golgi transport phenotypic cell assay;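 note: yeast cells grown in 1536-well plates; yeast grown about 18 h at 30C before absorbance read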
PostGolgi ctrl: growth inhibition of yeast control strain, primary screen, counter-screen for post-Golgi transport modulator project; actives 5% (n = 98,000); inhibition, % at 10 µM; efflux-deficient yeast background strain, growth absorbance A615, 16 h
E coli WT exp: growth inhibitors of wild-type E. coli, primary screen, strain BW25113, expanded library, OD600 | actives 0.15% (n = 98,000) | OD600 absorbance | growth inhibition, % at 100 µM;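 active = growth inhibition above about 50% at one test dose, limit read from the data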;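 note: growth measured after 20 h incubation at 37 °C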
DAT uptake mod: changed hDAT dopamine uptake under cocaine IC80, either direction, primary screen, cocaine antagonist project, cell-based, LLC-PK1 hDAT, [14C]-dopamine uptake, MLSMR; Sodium-dependent dopamine transporter (Homo sapiens), Q01959; LLC-PK1 hDAT cells, [14C]-dopamine uptake with cocaine IC80; actives deviate in either direction; B-score at 10 µM; actives 1.3% (n = 110,000); AID 449768, 2010;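 active = Z score or B-score, a plate-position-corrected score, falls beyond the plate's 99.7% confidence bounds, in either direction; inactive = both scores lie inside the 99.7% bounds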
Ecoli tolC: growth inhibitors of E. coli tolC mutant, primary screen, strain BW25113 ΔtolC::kan, 384-well; growth inhibition, % at 10 µM (by protocol); OD615; actives 2.2% (n = 65,000);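 active = growth inhibition at or above a cutoff equal to the mean over every tested compound plus 3 SD, cut at about 60% in these data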;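 note: growth measured after 20 h incubation at 37 °C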
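Assay system: tolC-deleted E. coli BW25113. Medium: kanamycin-containing LB broth (50 µg/mL). Dosing: 10 µM final, single dose. Timing: bacterial growth with compound for 20 h at 37 °C. Detection: A615 absorbance measurement. Read-out basis: growth inhibition in percent.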
Numbers stand for hits; . = inactive; / = no result given. Most compounds without a hit are left out; they make up all but 9.3% or so of the library. Cut-off read from the data, not from the text of the source, unless noted: active = inhibition above about 30%; inactive = the rest.

SMILES	D1 allo mod	PostGolgi yeast	PostGolgi ctrl	E coli WT exp	DAT uptake mod	Ecoli tolC
CC(C)c1ccc(N2C(=O)CSC23C(=O)N2CCCc4cccc3c42)cc1 (configuration not stated)	/	.	.	.	.	/
Cc1ccc(C(=O)NC2CCCCC2)cc1	/	.	.	.	.	/
CN1CCN(C(=S)NCCc2ccccc2)CC1	/	.	.	.	.	/
COc1ccc2c(c1)CCc1c(C(=O)N3CCCc4ccccc43)noc1-2	.	.	.	.	.	71
Cc1noc(C)c1COC(=O)c1ccccc1NC(=O)Cc1ccccc1	.	.	.	.	.	.
Cc1ccc2cc(CN(Cc3ccco3)C(=O)C3CCCCC3)c(=O)[nH]c2c1C	.	.	35.2	.	.	.
COc1cc(S(=O)(=O)N2CCN(c3ccccc3F)CC2)ccc1Cl	.	.	48	.	.	.
O=C(O)/C=C/c1ccc(Cn2ccnc2)cc1	/	/	/	/	.	/
CCOC(=O)C1CCCn2c1nc1sc3c(c1c2=O)CCCC3 (configuration not stated)	.	.	38.2	.	.	.
CCCN1C2CCCC1CC(NC(=O)c1ccc(F)cc1)C2 (configuration not stated)	-2.17	.	.	.	.	.
CCn1c(COc2ccc3c(c2)OCO3)nnc1SCC(=O)c1ccc(Cl)cc1	/	.	.	.	.	/
CC(=O)NC(CCS(C)(=O)=O)C(=O)Nc1ccccc1Cl (configuration not stated)	.	.	.	.	.	.
CCCCn1c(SCC(=O)N2c3ccccc3Sc3ccccc32)nc2c1c(=O)n(C)c(=O)n2C	/	/	/	/	3.2	/
O=c1[nH]c2cc3c(cc2cc1CN(Cc1nnnn1CC1CCCO1)C1CCCC1)OCO3 (configuration not stated)	-3.3	.	.	.	/	.
O=C(Nc1nc2c(s1)CCCC2)c1cccs1	.	.	.	.	.	.
Cc1cc(-n2c(C)cc(C(=O)CSc3ncnc4ccccc34)c2C)no1	-3.2	.	40	.	.	.
COc1cc(NC(=O)c2cc(OC)c(OC)c(OC)c2)c(OC)cc1NC(=O)CN1CCCCC1	-3.27	.	.	.	.	.
O=P1(c2ccccc2)C=Cn2c1cc1c2CCCC1 (configuration not stated)	.	.	.	.	.	.
CC1CCCCN1S(=O)(=O)c1ccc(C(=O)Nc2nnc(-c3ccccc3Cl)o2)cc1 (configuration not stated)	.	.	.	.	.	100
COc1ccc(C(OC(=O)c2ccco2)C(=O)NCC2CCCO2)cc1 (configuration not stated)	.	.	.	.	-7.3	.
Cc1cc(C)cc(N2C(=O)C3C4C=CC(C4)C3C2=O)c1 (configuration not stated)	/	.	.	.	.	.
Cc1ccc(-c2noc(CCC(=O)NCCCN3CCN(c4cccc(Cl)c4)CC3)n2)cc1	-3.9	.	.	.	.	.
CC(C)C(C)(C#N)NC(=O)CSc1nnc(-c2ccccc2)o1 (configuration not stated)	/	.	.	.	.	/
Clc1ccc(-c2nnc(Sc3nc4ccccc4o3)c3ccccc23)cc1	/	.	57	.	.	/
CSC1=C(C#N)C(c2ccccc2C)C(C#N)=C(N)N1 (configuration not stated)	.	.	50	.	.	.
SMILES	D1 allo mod	PostGolgi yeast	PostGolgi ctrl	E coli WT exp	DAT uptake mod	Ecoli tolC
COc1ccccc1N1CCN(C(=O)Nc2cccc(Cl)c2)CC1	/	.	.	.	.	/
CCOC(=O)N1CCN(C(=S)Nc2cccc(C)c2)CC1	/	.	.	.	.	/
O=C(Nc1nc(-c2ccccc2)cs1)C1CCCN(S(=O)(=O)c2ccccc2)C1 (configuration not stated)	.	.	.	.	.	.
Cc1nc2sc(C(=O)O)c(N)c2c2c1COC(C)(C)C2	.	.	.	.	.	.
N#Cc1ccccc1/C=N/Nc1nc(-c2ccccc2)c2cc(Cl)ccc2n1	/	.	.	.	.	/
O=c1c2ccccc2sc2ccc(C#CC3(O)CCCCC3)cc12	/	/	/	/	.	/
O=S(=O)(NC1CCCCC1)c1ccc(Br)cc1	.	.	32.0	.	.	.
COc1ccccc1CNC(=O)c1csc(Cc2ccc(Cl)cc2)n1	/	.	56	.	.	/
Cc1ccc(CNc2nc(N)c([N+](=O)[O-])c(Nc3cccc(F)c3)n2)cc1	/	.	46	.	.	/
Cc1[nH]c2ccc(C(=O)OCCN(C)C)cc2c1C	-4.02	.	.	.	.	.
CCOc1cc(S(=O)(=O)NCc2ccco2)c(OCC)cc1-n1cnnn1	.	.	.	.	.	.
N=c1n(CCO)c2ccccc2n1CCOc1ccc(Cl)cc1Cl	.	.	.	.	3	.
Cc1ccccc1N=C(NOCc1ccccc1)c1nonc1N	/	.	36.0	.	.	/
CCOc1ccccc1N1CCN(C(=O)Nc2ccc(F)c(Cl)c2)CC1	.	.	.	.	.	96
Cc1ccccc1CS(=O)(=O)CCC(=O)NCCN1CCN(c2cccc(Cl)c2)CC1	-3.6	.	.	.	/	.
Cc1ccc(C(=O)Nc2nc3c(s2)CCCC3)o1	-4.7	.	.	.	.	.
CC(=O)c1cc(F)c(N2CCCCCC2)cc1C	/	/	/	/	.	/
COC(=O)c1ccsc1NC(=O)c1ccc(Cl)s1	.	/	/	/	.	.
CCSc1ncnc2c1sc1nc(-c3ccco3)c3c(c12)CC(C)(C)OC3	/	.	32.3	.	/	/
COc1cccc(C(=O)N(Cc2ccc(N(C)C)cc2)C2CCS(=O)(=O)C2)c1 (configuration not stated)	.	.	.	.	2.6	.
O=CN1CC(=O)N(c2ccccc2)c2c([nH]c3ccccc23)C1	.	.	.	.	.	.
CCOC(=O)C1C2C=CC(CC2)N1c1ccccc1 (configuration not stated)	/	/	/	/	.	/
COc1ccc(OC)c(-n2c(=S)[nH]c3cc(C(=O)N4CCC(C(N)=O)CC4)ccc3c2=O)c1	/	.	.	.	.	/
Cc1c(O)c(CN2CCCC(C)C2)cc2c3c(c(=O)oc12)CCC3 (configuration not stated)	.	/	/	/	/	.
CCOC(=O)CSc1nc(-c2cccs2)nc2c1c(=O)n(C)c(=O)n2C	/	/	/	/	/	.
SMILES	D1 allo mod	PostGolgi yeast	PostGolgi ctrl	E coli WT exp	DAT uptake mod	Ecoli tolC
COC(=O)c1ccc(CSc2nc3c(cnn3-c3ccc(Cl)cc3)c(=O)[nH]2)o1	.	.	.	.	.	.
COc1cccc(CN2C(=O)C3CCCN3c3ccc(S(=O)(=O)N4CCOCC4)cc32)c1 (configuration not stated)	/	.	.	.	.	/
N#CC1=C(N)Oc2cc3c(cc2C1c1ccc(Cl)cc1)OCO3 (configuration not stated)	.	.	30.0	.	.	.
O=C(NCc1ccccc1)c1onc(CSc2ccc(F)c(F)c2)c1C(=O)NCc1ccccc1	/	/	/	/	.	/
COc1cc2c(cc1OC)C(c1ccc(-c3cc(Cl)ccc3Cl)o1)=NCC2	/	.	52.4	.	.	/
CC1CCCN(C(=O)CSCC(=O)N=c2sc3ccccc3n2C)C1 (configuration not stated)	.	.	.	.	2.7	.
O=C(CSc1nc(Nc2ccccc2)nc(N2CCOCC2)n1)Nc1ccc([N+](=O)[O-])cc1	/	44.5	.	.	.	/
CN(Cc1ccccc1)Cc1c[nH]c2ccccc12	-4.5	.	.	.	.	.
CCn1c(SCC(=O)Nc2ccc3c(c2)OCO3)nc2c(c1=O)SC(C)C2 (configuration not stated)	.	.	74	.	.	.
